Source: PubChem BioAssay (several laboratories)
A selection: hits, their analogues and other compounds. The true share with any hit is near 12%.
CHOP inhibitor: inhibitors of CHOP promoter induction, primary screen, cell-based, unfolded protein response, luciferase reporter. CHO-K1 CHOP-promoter luciferase, tunicamycin-induced, 15-18 h. inhibition, % at 10 µM. 220,000 tested, 3.8% active;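 active = compounds that reduced the stress-induced luciferase reporter signal by more than about 70% of percent inhibition, limit read from the data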
MT stabilize HCS: microtubule stabilizers in HeLa cells, primary screen, imaging, high-content imaging; 200,000 tested, 0.83% active; % tubulin-high responders, % at 10 µM; HeLa tubulin immunostaining HCS, 24 h; share of cells brighter than vehicle mean+2SD;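 active = plate Z-score above 3 for both tubulin-high and condensed-nucleus cell shares, with cell loss under 80%, at 10 µM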;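 note: anti alpha tubulin signal scored within the nucleus-defined area of each cell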
Autophagy mod: autophagy modulators in MEF cells, primary screen, imaging, high-content, MEF GFP-LC3; MEF GFP-LC3 puncta imaging; test concentration mostly 10 µM; calls only at 10 µM (by protocol); 190,000 tested, 0.98% active;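 active = percentage of spot-positive cells more than 3 SD above its plate mean, without a fluorescence outlier flag or 80% toxicity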
Dynein transport: inhibitors of GR-EGFP nuclear translocation, primary screen, dynein cargo transport inhibitor project, imaging, high-content, 3617.4 mouse cells; test concentration mostly 20 µM; stimulated with dexamethasone, 1 µM; stronger effect = lower value; z-score, hits read low; 220,000 tested, 0.47% active;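 active = plate z-score of nuclear minus cytoplasmic receptor signal below a set negative limit, without overly bright fluorescence or cell loss, cut at about -3.5 in these data, passing the limit was not always enough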;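 note: z-score of nuclear minus cytoplasmic ring GR-EGFP intensity difference per well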
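Also added: dexamethasone, 1.0 µM final. Medium: tet-free, stripped-serum medium. Detection: fixed, Hoechst-stained cells imaged at 10x for EGFP. Read-out: nuclear-to-cytoplasmic GR-EGFP distribution per well. Times: induction 48 h, compound 1 h, agonist 30 min.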
L major viab: Leishmania major promastigote growth inhibition, primary screen; Leishmania major promastigotes, resazurin fluorescence viability; inhibition, % at 10 µM; 200,000 tested, 9% active; in the data active = inhibition above about 50%;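 note: promastigotes grown with compound for 44 hours at 28 °C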
bCat nuc transl: modulators of beta-catenin nuclear translocation, primary screen, imaging, HeLa cells, immunofluorescence, high-content | nuclear translocation activity, % at 5 µM | 190,000 tested, 0.3% active | AID 1665, 2009;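 active = nuclear translocation activity above 50% at 5 µM, with a well cell count of 50 or more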;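 note: per-cell ratio of nuclear to cytoplasmic median beta-catenin stain intensity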
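System: HeLa cells, endogenous beta-catenin; compound dosing: 5 µM primary single dose, 0.1% DMSO, 0.02–20 µM confirmation series; incubation: 24 h compound exposure at 37°C, 5% CO2; signal: beta-catenin immunofluorescence imaging with DAPI; evaluation: % activation, nuclear-to-cytoplasmic median beta-catenin signal ratio per cell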
A number is an active result; – = inactive; · = not tested or not shown; + = active, no number.

SMILES | CHOP inhibitor | MT stabilize HCS | Autophagy mod | Dynein transport | L major viab | bCat nuc transl
Cn1cccc1CNCc1ccc(F)cc1 | – | – | – | – | – | –
CN(C)C(=O)CSc1nnc(Cc2ccccc2)n1Cc1ccco1 | – | – | – | – | – | –
Cc1ccc(C)c2[nH]c(=O)c(C(c3nnnn3Cc3ccco3)N3CCc4ccccc4C3)cc12 (centres undefined) | – | – | – | – | 93.7 | –
Cc1ccc(NC(=O)Cn2ccc([N+](=O)[O-])n2)cc1Cl | – | – | – | – | – | –
COCCCNc1nc2nonc2nc1N1CCC(C(C)N2CCOCC2)CC1 (centres undefined) | – | – | – | – | – | –
COc1ccc(CNC(=O)CN(c2cccc([N+](=O)[O-])c2)S(C)(=O)=O)cc1 | – | – | – | – | – | –
Cc1ccc(S(=O)(=O)N(C)C)cc1NC(=O)c1ccc(OC(F)(F)F)cc1 | – | – | – | – | – | –
CCOC(=O)c1c(-c2ccc(C)cc2)csc1NC(=O)CCN1CC(C)OC(C)C1 (centres undefined) | – | – | – | – | 98 | ·
CCCOC(=O)c1ccc(NC(=O)CSC2=Nc3ccccc3C3CC=NN23)cc1 (centres undefined) | – | – | – | – | 98.3 | ·
CCCCOc1ccc(CSCCN)cc1Cl | 73.2 | · | · | – | · | –
Cc1c(NS(=O)(=O)c2ccc(N3CCCCC3)c([N+](=O)[O-])c2)c(=O)n(-c2ccccc2)n1C | – | – | – | – | – | –
CC1(C)N=C(SCC(=O)Nc2ccc(Cl)cc2)C(c2ccccc2)=N1 | 78 | – | – | – | – | ·
COc1ccc(OCC#CCNC(C)(C)C)cc1 | – | – | – | – | 92 | –
O=C(CN1CCC(O)(c2cccc(F)c2)CC1)NCCc1c[nH]c2ccccc12 | – | · | · | – | · | –
CCOC(=O)c1sc(NC(=O)/C=C/c2cnn(C)c2C)c(C(=O)OC(C)C)c1C | – | – | – | – | – | –
Cc1cc(=O)oc2cc(OCC(=O)OCC(=O)NC3CC3)ccc12 | – | – | – | – | – | –
Cc1ccc(O)c(CCc2ccc(O)cc2)n1 | – | – | – | – | – | –
Cc1ccc(C2NC(=NCc3ccccc3)Nc3nc(C)cc(=O)n32)cc1 (centres undefined) | – | · | · | – | · | –
O=C1Cc2ccccc2Sc2cc(OCCCN3CCCCC3)ccc21 | – | – | – | – | 100 | –
Cc1ccc(C)c(OCC(=O)N/N=C/c2c(C)nn(-c3ccccc3)c2Cl)c1 | 83 | 21 | – | – | – | –
CCc1nnc(NC(=O)CSc2nc3cc4c(cc3cc2CC)OCCO4)s1 | – | – | + | – | – | –
CCN(CC)c1ccc(NC(=S)NC(=O)c2cccs2)cc1 | – | – | – | – | – | –
COc1cc(C)ccc1OCCOc1c(C)cccc1Cl | 71 | – | – | – | – | –
c1ccc(N=P(c2nc3ccccc3o2)(N2CCOCC2)N2CCOCC2)cc1 | – | – | – | – | – | –
COc1ccc(C)cc1N(CC(=O)Nc1ccc2c(c1)OCCO2)S(C)(=O)=O | – | – | – | – | – | –
SMILES | CHOP inhibitor | MT stabilize HCS | Autophagy mod | Dynein transport | L major viab | bCat nuc transl
CNCc1ccccc1Sc1ccc(O)c(O)c1 | – | – | – | – | – | –
Cc1ccc(C(=O)c2cn(-c3ccc(F)c(Cl)c3)nn2)cc1 | – | – | – | – | – | ·
CCn1c(=O)c(=O)[nH]c2cc(C(=O)NCC3CCCCC3)ccc21 | – | – | – | – | 68 | ·
CCOC(=O)c1c(NC(N)=O)sc(C)c1C | – | – | – | – | – | –
CN(C)C=Nc1ncc2c3ccccc3n(Cc3ccccc3)c2c1C#N | – | – | – | – | – | –
O=C(NC1=NCCS1)c1ccc(Cl)c(S(=O)(=O)N2CCOCC2)c1 | – | – | – | – | – | –
CC(C)CC(=O)Nc1nnc(-c2ccco2)s1 | 84 | – | – | – | – | –
CCOC(=O)c1ccc(NC(=O)CSC(=S)N2CCOCC2)cc1 | – | – | + | – | 97.3 | –
CCCc1nc2c(C)cc(C)cc2c(N)c1CC | – | – | – | – | 98.0 | –
c1ccc(COc2ccc(CNCc3cccs3)cc2)cc1 | – | – | – | – | 99 | –
CCN(CC)S(=O)(=O)c1cc(NS(=O)(=O)c2ccccc2)ccc1C | – | – | – | – | 52 | –
O=[N+]([O-])c1cc([N+](=O)[O-])c2c(=Nc3ccccc3)n(-c3ccccc3)n(O)c2c1 | – | – | – | – | 100 | –
O=C(/C=C1\SC(=O)N(CC(=O)Nc2ccc(F)cc2)C1=O)Nc1ccc(Cl)cc1 | – | – | – | – | 52 | –
CC(=O)N1CCc2cc(Br)cc(S(=O)(=O)CCC(=O)N3CCN(c4ccccn4)CC3)c21 | – | – | – | – | – | ·
CC(C)(C)c1ccccc1NC(=O)Cn1c(=O)cnc2ccccc21 | – | – | – | – | 55 | –
O=Cc1ccc(-c2cccc([N+](=O)[O-])c2)o1 | – | · | · | – | · | –
CC(=O)c1cccc(NC(=S)NC(=O)c2ccc(Br)cc2)c1 | – | – | – | – | 54.5 | –
C#CCOCCOCCOCCNc1nc(N2CCN(C(=O)[C@H]([C@@H](C)CC)n3cc([C@@H](N)Cc4ccc(O)cc4)nn3)CC2)nc(N2CCN(C(=O)[C@H](CCCCN)n3cc([C@@H](N)CC(C)C)nn3)CC2)n1 | – | – | – | – | – | –
CC(C)(C)NC(=O)NCC1CCCC1NC(=O)NC(C)(C)C (centres undefined) | – | · | · | – | · | –
COc1ccc(NC(=O)CSc2c(C)nn(-c3nnc(C)c(=O)[nH]3)c2C)cc1 | – | – | – | – | – | –
Cc1cc(N/N=C/c2ccc(O)cc2O)nc(-n2nc(C)cc2C)n1 | – | – | – | – | 100.3 | –
c1ccc(-c2ccc(C(c3ccccc3)n3ccnc3)cc2)cc1 (centres undefined) | – | – | – | – | 98 | –
C/C(=N/NC(=O)C(O)(c1ccccc1)c1ccccc1)c1ccc([N+](=O)[O-])o1 | – | – | – | – | 96 | –
CN1CCN(c2ccc(Cl)cc2NC(=O)C2COc3ccccc3O2)CC1 (centres undefined) | – | – | – | – | 99 | –
COc1ccc(/C=N/NC(=O)CN(C2=NS(=O)(=O)c3ccccc32)c2ccccc2)cc1 | – | – | – | – | 56 | ·
OCCNc1nc(Nc2ccccc2)nc(Nc2ccccc2)n1 | – | – | – | – | – | –
CC(NC(=O)c1ccccc1)c1nc2ccccc2n1Cc1ccc(C#N)cc1 (centres undefined) | – | – | – | – | – | –
Cc1cc(C)c(Cn2cnc3ccccc32)c(C)c1 | – | – | – | – | – | –
CN(C)/C=C/C(=O)c1ccccc1 | – | · | · | – | · | –
